Experimental data published in ChEMBL document CHEMBL4396943, “The tetrahydroxanthone-dimer phomoxanthone A is a strong inducer of apoptosis in cisplatin-resistant solid cancer cells” (Bioorg Med Chem, 2019).
Calls of active or inactive are those of the source. No cut-off for these calls is given here.

Key:
HCT-116 = assay: Antiproliferative activity against human HCT116 cells assessed as reduction in cell viability incubated for 72 hrs by MTT assay; type: functional, cell-based; conditions: HCT-116, 72 h
Method in brief: (§1)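 Cells seeded overnight in 96-well plates, then exposed to increasing concentrations (compound dissolved in DMSO, diluted in medium) for the stated time. MTT (5 mg/ml in PBS) added for 15 min, formazan dissolved in DMSO, absorbance read at 544 nm minus 690 nm background. IC50 = concentration giving 50% signal decrease. At least three independent experiments in triplicate.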

MDA-MB-231 = assay: Potency index, ratio of cisplatin IC50 to compound IC50 for antiproliferative activity in cisplatin-resistant human MDA-MB-231 cells assessed as reduction in cell viability incubated for 72 hrs by MTT assay; type: functional
Method in brief: (§2)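 Cells seeded in 96-well plates overnight, exposed 72 h to increasing concentrations. MTT (5 mg/ml) added for 15 min, formazan dissolved in DMSO, absorbance read at 544 nm with 690 nm background subtracted. IC50 is the concentration reducing signal by 50%. Three independent experiments in triplicate. CisR sublines made by weekly intermittent cisplatin exposure for 24–30 weeks.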

A2780 [1] = assay: Induction of apoptosis in human A2780 cells assessed as nuclear condensation by measuring reduced size and increased intensity of nuclei at 10 uM incubated for 24 hrs by hoechst 33342 staining based fluorescence microscopy; type: functional, cell-based
[2] = Potency index, ratio of cisplatin IC50 to compound IC50 for antiproliferative activity in human Cal27CisR cells assessed as reduction in cell viability incubated for 72 hrs by MTT assay; type: functional; method in brief: as §2
J82 [3] = assay: Induction of apoptosis in cisplatin resistant human J82 cells assessed as depolarization of mitochondrial membrane potential incubated for 1 hr by TMRE staining based flow cytometry; type: functional, cell-based
Method in brief: (§3)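 Cells seeded overnight; medium switched to FBS-free just before treatment to avoid TMRE ester cleavage. Exposure 1 h, 2 h or 24 h, then TMRE staining for 20 min. Cells trypsinized, centrifuged at 4 °C and read by flow cytometry. Medium as negative control, 20 µM CCCP as positive control. […]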

Homo sapiens [4] = species on record: Homo sapiens; assay: Ratio of IC50 for induction of mitochondrial membrane depolarization in cisplatin resistant human J82 cells to IC50 for induction of mitochondrial membrane depolarization in human A2780cisR cells after 2 hrs by TMRE staining based flow cytometry; type: functional, cell-based
Method in brief: (§4)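 Cells seeded overnight; complete medium swapped for FBS-free medium just before treatment to avoid TMRE ester cleavage. Exposure to PXA for 1 h, 2 h or 24 h. TMRE staining 20 min, cells collected by trypsinisation, ΔΨm read by flow cytometry. Medium served as negative control, 20 µM CCCP as positive control. Mean ± SEM reported.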

A2780cisR [5] = assay: Antiproliferative activity against human A2780cisR cells assessed as reduction in cell viability incubated for 24 hrs by MTT assay; type: functional, cell-based; method in brief: as §1
A2780 [6] = assay: Induction of apoptosis in human A2780 cells assessed as depolarization of mitochondrial membrane potential afer 24 hrs by TMRE staining based flow cytometry; type: functional, cell-based; method in brief: as §3
J82 [7] = assay: Antiproliferative activity against human J82 cells assessed as reduction in cell viability incubated for 72 hrs by MTT assay; type: functional, cell-based; conditions: J82, 72 h; method in brief: as §1
Homo sapiens [8] = species on record: Homo sapiens; assay: Ratio of IC50 for induction of mitochondrial membrane depolarization in human J82 cells to IC50 for induction of mitochondrial membrane depolarization human A2780 cells after 2 hrs by TMRE staining based flow cytometry; type: functional, cell-based; method in brief: as §4
KYSE-510 [9] = assay: Antiproliferative activity against human cisplatin resistant KYSE-510 cells assessed as reduction in cell viability incubated for 72 hrs by MTT assay; type: functional, cell-based; conditions: KYSE-510, 72 h; method in brief: as §1
A2780 [10] = assay: Reduction of H2O2-induced ROS generation in human A2780 cells at 316 nM incubated for 18 hrs by H2DCFDA staining based flow cytometry; type: functional, cell-based
Method in brief: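 Cells plated overnight in growth medium (approx. 150,000 cells/well), exposed to compound for 18 h. Then washed with PBS and moved to phenol red-free RPMI-1640 without FBS or antibiotics. Loaded with 10 µM H2DCF-DA, 30 min, 37 °C, dark. One aliquot then given 250 µM H2O2 for 1 h at 37 °C in the dark. DCF fluorescence read by flow cytometry; three independent experiments.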

A2780cisR [11] = assay: Cell cycle arrest in human A2780cisR cells assessed as accumulation at G1 phase at 5 uM incubated for 24 hrs by propidium iodide staining based flow cytometry (reference value: 68.7%); type: functional
Method in brief: (§5)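 After 24 h exposure, cells washed in ice-cold PBS. About 2 million cells fixed in cold 70% ethanol at −20 °C for at least 24 h. Stained with 0.1% Triton X-100, 200 µg/ml RNase A and 20 µg/ml propidium iodide in PBS, 15 min at 37 °C in the dark. DNA content read by flow cytometry with doublet discrimination. Medium as untreated control, paclitaxel as G2/M control. Three independent experiments.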

A2780 [12] = assay: Antiproliferative activity against human A2780 cells assessed as reduction in cell viability incubated for 48 hrs by MTT assay; type: functional, cell-based; conditions: A2780, 48 h; method in brief: as §1
J82 [13] = assay: Induction of apoptosis in human J82 cells assessed as increase in activation of caspase 3/7 at 50 uM incubated for 24 hrs by hoechst 33342 staining based fluorescence microscopy (reference value: 1.1%); type: functional
KYSE-510 [14] = assay: Potency index, ratio of cisplatin IC50 to compound IC50 for antiproliferative activity in human KYSE-510 cells assessed as reduction in cell viability incubated for 72 hrs by MTT assay; type: functional; method in brief: as §2
A2780 [15] = assay: Cell cycle arrest in human A2780 cells assessed as accumulation at G1 phase incubated for 24 hrs by propidium iodide staining based flow cytometry; type: functional; method in brief: as §5
A2780 [16] = assay: Induction of apoptosis in human A2780 cells assessed as decrease in cIAP expression at 5 uM incubated for 24 hrs by proteome profiler analysis; type: functional, cell-based
Method in brief: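 A2780 cells treated 24 h with 5 µM, then apoptosis-related proteins read on an antibody array (Proteome Profiler human apoptosis array) per kit instructions.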

A2780cisR [17] = assay: Induction of apoptosis in human A2780cisR cells assessed as depolarization of mitochondrial membrane potential incubated for 1 hr by TMRE staining based flow cytometry; type: functional, cell-based; method in brief: as §4
A2780cisR [18] = assay: Induction of apoptosis in human A2780cisR cells assessed as decrease in cIAP expression at 5 uM incubated for 24 hrs by proteome profiler analysis; type: functional, cell-based
Method in brief: (§6)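 A2780 and A2780CisR cells treated 24 h with 5 µM PXA; apoptosis-related proteins profiled with a human apoptosis antibody array following kit instructions.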

A2780 [19] = assay: Ratio of IC50 for antiproliferative activity in human A2780 cells assessed as reduction in cell viability incubated for 24 hrs by MTT assay to IC50 for antiproliferative activity in human A2780 cells assessed as reduction in cell viability incubated for 72 hrs by MTT assay; type: functional
Method in brief: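 MTT assay as for the viability IC50s (overnight seeding, MTT 15 min, DMSO solubilisation, 544/690 nm), with PXA incubation for 24 h versus 72 h. IC50 is the concentration giving a 50% signal decrease. At least three independent experiments.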

A2780 [20] = assay: Induction of apoptosis in human A2780 cells assessed as increase in caspase 3 cleavage at 5 uM incubated for 24 hrs by proteome profiler analysis; type: functional, cell-based; method in brief: as §6

With CC(=O)OC[C@]12Oc3c(-c4ccc(O)c5c4O[C@@]4(COC(C)=O)C(=C(O)C[C@@H](C)[C@H]4OC(C)=O)C5=O)ccc(O)c3C(=O)C1=C(O)C[C@@H](C)[C@H]2OC(C)=O [PHOMOXANTHONE A] the IC50 (HCT-116) was 1.82 µM, the “Ratio IC50” value (MDA-MB-231) was 2 - 10 and the Activity (A2780 [1]) was “Active”. The “Ratio IC50” value [2] was 2 - 10, the Activity (J82 [3]) was “Dose-dependent effect” and the IC50 (J82 [3]; J82, 1 h) was 3.12 µM. For the same compound, the Ratio IC50 (Homo sapiens [4]) was 3, the IC50 (A2780cisR [5]; read-out: IC50) was 1.88 µM and the IC50 (A2780cisR [5]; read-out: pIC50 (converted)) was 1.86 µM. For the same compound, the Activity (A2780 [6]) was “Dose-dependent effect”, the IC50 (J82 [7]) was 3.23 µM and the Ratio IC50 (Homo sapiens [8]) was 3. For the same compound, the IC50 (KYSE-510 [9]) was 0.79 µM, the inhibition (A2780 [10]) was “inactive” and the Activity (A2780cisR [11]) was 83.3%. It also gave an IC50 (A2780 [12]; read-out: IC50) of 1.18 µM, an IC50 (A2780 [12]; read-out: pIC50 (converted)) of 1.17 µM and an Activity (J82 [13]) of 60%. The “Ratio IC50” value (KYSE-510 [14]) was 2 - 10, the Activity (A2780 [15]) was “Dose-dependent effect” and the Activity (A2780 [16]) was “Active”. For the same compound, the Activity (A2780cisR [17]) was “Dose-dependent effect”, the IC50 (A2780cisR [17]) was 1.25 µM and the Activity (A2780cisR [18]) was “Active”. The “Ratio IC50” value (A2780 [19]) was 2.5 and the Activity (A2780 [20]) was “Active”.
